# Results of several laboratories.
# Protocols differ between the studies behind these lines.
SMILES,tested on,test,setting,endpoint,result
COc1cc(C2=CCCc3c2ccc(OC)c3OC(C)c2cnc([N+](=O)[O-])n2C)cc(OC)c1OC (centres unmarked),,"tubulin polymerisation, inhibitor",20 min,IC50,> 20 µM
Cc1n[nH]c2ccc3nc(-c4ccc(C(=O)NCCN(C)C)cc4)c4c(c3c12)CCCC4,HCC827,cell growth or viability,72 h,GI50,4.07 µM
O=C(Nc1ccc(C(F)(F)F)cc1)c1ccc(COC(Cn2ccnc2)c2ccc(Cl)cc2Cl)cc1 (centres unmarked),Nakaseomyces glabratus,"microbial growth, broth dilution",,MIC80,0.125 mg/L
CC(C)(C)c1cc(NC(=O)Nc2ccc(-c3cn4c(n3)sc3cc(OCCN5CCOCC5)ccc34)cc2)no1,HCC827,cell growth or viability,72 h,GI50,> 10 µM
COc1cc(C2=CCCCc3c2ccc(OC)c3OC(C)c2ccc([N+](=O)[O-])s2)cc(OC)c1OC (centres unmarked),,"tubulin polymerisation, inhibitor",20 min,IC50,> 20 µM
Cc1n[nH]c2ccc3nc(-c4ccc(C(=O)NCCN(C)C)cc4F)c4c(c3c12)CCCCC4,HCC827,cell growth or viability,72 h,GI50,4.87 µM
O=C(Nc1cccc(Cl)c1)c1ccc(COC(Cn2ccnc2)c2ccc(Cl)cc2Cl)cc1 (centres unmarked),Nakaseomyces glabratus,"microbial growth, broth dilution",,MIC80,0.25 mg/L
CCCn1cnc2ccc(-c3ccc(NC(=O)CC4CCC4)nc3)cc2c1=O,HCC827,"cell growth or viability, CCK-8",72 h,IC50,1.21 µM
CN(C)CCNC(=O)c1ccc(-c2nc3ccc4[nH]ncc4c3c3c2CCCC3)c(F)c1,HCC827,cell growth or viability,72 h,GI50,1.01 µM
CCCCC(=O)Nc1ccc(-c2ccc3ncn(CC4CC4)c(=O)c3c2)cn1,HCC827,"cell growth or viability, CCK-8",72 h,IC50,0.056 µM
O=C(Nc1ccccc1)c1ccc(COC(Cn2ccnc2)c2ccc(Cl)cc2Cl)cc1 (centres unmarked),Nakaseomyces glabratus,"microbial growth, broth dilution",,MIC80,0.25 mg/L
Cc1cccc(NC(=O)Nc2ccc(-c3ccc4ncn(Cc5ccccc5)c(=O)c4c3)cn2)c1,HCC827,"cell growth or viability, CCK-8",72 h,IC50,7.31 µM
Cc1nc(Nc2ncc(C(=O)Nc3c(C)cccc3Cl)s2)cc(N2CC[C@H](O)C2)n1,OCI-LY19,"cell growth or viability, ATP luminescence","10 µM, 72 h",inhibition,9%
CCCCn1cnc2ccc(-c3ccc(NC(=O)NCCC)nc3)cc2c1=O,HCC827,"cell growth or viability, CCK-8",72 h,IC50,> 10 µM
COc1cc(C2=CCCc3c2ccc(OC)c3OCc2cnc([N+](=O)[O-])n2C)cc(OC)c1OC,,"tubulin polymerisation, inhibitor",20 min,IC50,> 20 µM
COc1ccc(NC(=O)c2ccc(COC(Cn3ccnc3)c3ccc(Cl)cc3Cl)cc2)cc1 (centres unmarked),Nakaseomyces glabratus,"microbial growth, broth dilution",,MIC80,0.125 mg/L
CCCCn1cnc2ccc(-c3ccc(NC(=O)Nc4ccc(C(F)(F)F)cc4)nc3)cc2c1=O,HCC827,"cell growth or viability, CCK-8",72 h,IC50,> 10 µM
